Results on ten molecules are retold here after ChEMBL document CHEMBL1142349, “Molecular modeling study and synthesis of novel pyrrolo[2,3-d]pyrimidines and pyrrolotriazolopyrimidines of expected antitumor and radioprotective activities” (Bioorg Med Chem, 2008).

Assay [1] concerns Ehrlich. Kind of assay: Cytotoxicity against mouse Ehrlich Ascites carcinoma assessed as non viable cells at 200 umol/mL after 2 hrs by trypan blue exclusion assay. Type of assay: functional. The procedure, abridged:
(§1)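 EAC cells at 2.5 × 10^6/ml in saline. Compounds were dissolved in DMSO:saline (7:3). 100 µL cell suspension was mixed with compound and made to 1 mL with saline, giving final 200, 100, 75, 50 and 25 µM. Incubated 2 h at 37 °C. Trypan blue exclusion gave % non-viable cells. IC50 was read from the survival-ratio vs concentration curve.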

Assay [2] has as its system Ehrlich. Kind of assay: Cytotoxicity against mouse Ehrlich Ascites carcinoma assessed as non viable cells at 50 umol/mL after 2 hrs by trypan blue exclusion assay. Type of assay: functional. The procedure, abridged: as §1
Assay [3] deals with Ehrlich. Kind of assay: Cytotoxicity against mouse Ehrlich Ascites carcinoma assessed as non viable cells at 75 umol/mL after 2 hrs by trypan blue exclusion assay. Type of assay: functional. The procedure, abridged: as §1
The test system of assay [4] is Ehrlich. Kind of assay: Cytotoxicity against mouse Ehrlich Ascites carcinoma assessed as non viable cells at 100 umol/mL after 2 hrs by trypan blue exclusion assay. The format is functional. The procedure, abridged:
as §1

Assay [5] is described as follows: Cytotoxicity against mouse Ehrlich Ascites carcinoma after 2 hrs by trypan blue exclusion assay. The format is functional. Summed up: as §1
Assay [6] concerns Ehrlich. Kind of assay: Cytotoxicity against mouse Ehrlich Ascites carcinoma assessed as non viable cells at 25 umol/mL after 2 hrs by trypan blue exclusion assay. Type of assay: functional. Summed up: as §1
Assay [7] has as its system Mus musculus. Kind of assay: Radioprotective activity against gamma-irradiated Swiss albino mouse assessed as increase in blood glutathione level at 150 mg/kg, ip after 7 days relative to control. The note with it: route intraperitoneal.
In assay [8] the test system is Mus musculus. Kind of assay: Radioprotective activity against gamma-irradiated Swiss albino mouse assessed as reduction of plasma lipid peroxide level at 150 mg/kg, ip after 7 days relative to control. More on the design: scale not given: the % may be the effect or the level left. To be noted: route intraperitoneal. The format is functional. Summed up: (§2)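 Female Swiss albino mice (25–30 g) were dosed ip at 150 mg/kg in CMC every other day ×3 over 7 days. Each dose was given 30 min before 6 Gy whole-body γ-irradiation (Cs-137, 0.86 Gy/min). Mice were fasted 16 h and bled by heart puncture 1 day after the last irradiation. Plasma lipid peroxide was measured as MDA (Yoshioka). Values are mean ± SE, n=8, as % change from control, with t test.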

For assay [9], the system named is Mus musculus. Kind of assay: Radioprotective activity against gamma-irradiated Swiss albino mouse assessed as increase in blood glutathione level at 150 mg/kg, ip after 7 days. The note with it: route intraperitoneal.
Assay [10] has as its system Mus musculus. Kind of assay: Radioprotective activity against gamma-irradiated Swiss albino mouse assessed as reduction of plasma lipid peroxide level at 150 mg/kg, ip after 7 days. Type of assay: functional. To be noted: route intraperitoneal. The procedure, abridged: as §2

For `N=c1c2c(-c3ccccc3)cn(-c3ccc(S(N)(=O)=O)cc3)c2ncn1NC(=S)Nc1ccccc1`, the Activity was 100% in the assay with Ehrlich [1]; 60% in the assay on Ehrlich [2]; 80% in the assay on Ehrlich [3]; 95% in the assay on Ehrlich [4]; 50% in the assay with Ehrlich [6]. The molecule also displayed an IC50 in assay [5] of 26.5 µM.

As to `N#Cc1c(N)nn2cnc3c(c(-c4ccccc4)cn3-c3ccc(S(N)(=O)=O)cc3)c12`, the Activity with Ehrlich [1], in the assay on Ehrlich [2], in the assay with Ehrlich [3], in the assay on Ehrlich [4] and in the assay on Ehrlich [6] was 0% each time. For the same molecule, in assay [5], the concentration for half-maximal inhibition (IC50) is above 200 µM.

Turning to `N#Cc1c(-c2ccccc2)cn(-c2ccc(S(N)(=O)=O)cc2)c1N`, the Activity in the assay with Ehrlich [1] amounted to 100%; with Ehrlich [2] it was 80%; with Ehrlich [3], 100%; with Ehrlich [4], 100%; in the assay on Ehrlich [6] it was 40%. The molecule also registered an IC50 in assay [5] of 88.8 µM.

`COc1cccc2c1C(=O)c1c(O)c3c(c(O)c1C2=O)C[C@@](O)(C(=O)CO)C[C@@H]3O[C@H]1C[C@H](N)[C@H](O)[C@H](C)O1` [DOXORUBICIN]: the Activity was 100% with Ehrlich [1]; 55% with Ehrlich [2]; 64% with Ehrlich [3]; 75% with Ehrlich [4]; 20% with Ehrlich [6]. Also, half-maximal inhibition in [5] (IC50) was put at 81.5 µM.

Consider `NS(=O)(=O)c1ccc(-n2cc(-c3ccccc3)c3/c(=N/C(=O)c4ccc(Cl)cc4)n(NC(=O)c4ccc(Cl)cc4)cnc32)cc1`, for which the Activity in the assay with Mus musculus [7] was determined as 386%; in the assay on Mus musculus [8] it was 101%; in the assay on Mus musculus [9], 304 mg/dL; in the assay with Mus musculus [10], 80.3 µmol/mL.

On to `NS(=O)(=O)c1ccc(-n2cc(-c3ccccc3)c3c2ncn2nc(-c4ccccc4)nc32)cc1`, for which the Activity in the assay on Ehrlich [1], in the assay on Ehrlich [2], in the assay with Ehrlich [3], in the assay on Ehrlich [4] and in the assay with Ehrlich [6] was 0% each time. Also, in assay [5], the IC50 is above 200 µM.

For the molecule `N#CCc1nc2c3c(-c4ccccc4)cn(-c4ccc(S(N)(=O)=O)cc4)c3ncn2n1`, the Activity in the assay on Ehrlich [1] turned out to be 90%; in the assay on Ehrlich [2], 0%; with Ehrlich [3] it was 15%; in the assay with Ehrlich [4], 80%; in the assay on Ehrlich [6], 0%. The IC50 in assay [5] amounted to 90.2 µM.

Regarding `NS(=O)(=O)c1ccc(-n2cc(-c3ccccc3)c3c2ncn2nc(S)nc32)cc1`, the Activity in the assay with Ehrlich [1] amounted to 80%; in the assay on Ehrlich [2], 0%; with Ehrlich [3] it was 20%; in the assay with Ehrlich [4] it was 80%; in the assay on Ehrlich [6], 0%. Further, 90.2 µM corresponded to half-maximal inhibition in assay [5] (IC50).

As to `CC(=O)NS(=O)(=O)c1ccc(-n2cc(-c3ccccc3)c3c2ncn2nc(C)nc32)cc1`, the Activity turned out to be 100% with Ehrlich [1]; 5% in the assay with Ehrlich [2]; 20% with Ehrlich [3]; 80% with Ehrlich [4]; 0% in the assay with Ehrlich [6]. Moreover, in assay [5], 75.8 µM corresponded to half-maximal inhibition (IC50).

With `NS(=O)(=O)c1ccc(-n2cc(-c3ccccc3)c3c2ncn2ncnc32)cc1`, the Activity in the assay on Ehrlich [1] came out at 90%; with Ehrlich [2] it was 0%; in the assay with Ehrlich [3], 15%; in the assay on Ehrlich [4] it was 60%; with Ehrlich [6], 0%. Further, inhibition in assay [5] was half-maximal at 100 µM (IC50).
